Entries after “also recorded” stand apart in the source; their conditions may differ.
Key:
eNOS [1] = assay: eNOS oxygenase activity, L-[3H]citrulline formation; assay type: biochemical, human; details: 50 nM eNOS, 1 μM calmodulin, 0.5 mM Ca2+, 10 μM L-arginine, 37 °C, 5 min, varied peptide concentrations
In short: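 Steady-state reaction in 25 mM Tris pH 7.5, 100 mM NaCl, 0.1 mM EGTA, 0.1 mM EDTA, 100 μM β-NADPH, 100 μM H4B and 1 μCi L-[3H]arginine tracer. Read-out was L-[3H]citrulline formed. Activity was normalized as percent of the rate without peptide. Mean ± standard deviation of triplicate experiments.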

CaM mutant B1234Q = assay: Gel mobility-shift assay of peptide binding to CaM mutant B1234Q; design: species or system human; details: CaM:peptide ratio 1:10, 100 μM Ca2+
In short: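 Calmodulin mutant with Glu→Gln at all four Ca2+ sites ([…]), expressed in E. coli BL21(DE3) and purified by heat treatment at 70°C, ammonium sulfate fractionation and gel filtration. Test peptide and mutant were incubated at a 1:10 CaM:peptide ratio for 1 h in 20 mM Tris pH 7.5 with 100 μM Ca2+. Samples ran on 18% nondenaturing, non-reducing PAGE with 100 μM free Ca2+ in gel buffers, then Coomassie staining.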

CaM = assay: Intrinsic tryptophan fluorescence of peptides with CaM; assay type: binding, human; details: 100 μM Ca2+; 5 μM peptide + 5 μM CaM, 20 mM Tris pH 7.5, excitation 290 nm
In short: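 Test peptides carry tryptophan. Each peptide (5 μM) was measured with or without 5 μM E. coli-expressed wild-type CaM in 20 mM Tris pH 7.5 containing 100 μM Ca2+, with 1 mM EGTA in place of Ca2+ as the low-Ca2+ condition. Intrinsic fluorescence was excited at 290 nm and emission scanned from 300 to 450 nm, 2-nm slits. Intensity and emission peak position were compared.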

eNOS [2] = assay: Cytochrome c reductase activity of eNOS; assay type: biochemical, human; details: 10 μM peptide, with CaM
In short: (§1)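 Purified eNOS in Tris-HCl pH 7.5 with NaCl, 10% glycerol, NADPH and enzyme at 37 °C, with or without each peptide, and with or without CaM plus 100 μM CaCl2. Cytochrome c reduction used cytochrome c as electron acceptor. Ferricyanide reduction used the same mixture with ferricyanide in place of cytochrome c.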

eNOS [3] = assay: Ferricyanide reduction by eNOS; assay type: biochemical, human; details: 10 μM peptide, with CaM
In short: as §1

| Substance | Effect on eNOS oxygenase activity (L-citrulline formation), in words (eNOS [1]) | Binding to B1234Q (disappearance of free B1234Q band) (CaM mutant B1234Q) | also measured |
| --- | --- | --- | --- |
| PKFPRVKNWEVGSITYDTLS [Peptide E0] | did not interfere with eNOS catalytic activity |  |  |
| RRPKRREIPL^1KVLV^5KAV^8LFACML^14M [Peptide M2] |  | able to bind B1234Q; also recorded: binds B1234Q with the highest affinity |  |
| TKQA^1WRNA^5PRC^8IG^10RIQW^14SNL [Peptide M1] |  | able to bind B1234Q | Increase in tryptophan fluorescence intensity induced by CaM (CaM): 2 fold |
| VTSRIRTQSF^1SLQERQL^8RGAVPW^14 [Peptide E5] | did not interfere with eNOS catalytic activity |  |  |
| YNSSPRPEQHKSY^1KIRF^5NSI^8SCSDPL^14 [Peptide E3] | weak inhibition on citrulline formation |  | Inhibition of cytochrome c reduction (eNOS [2]): no effect on electron transfer within reductase domain; Inhibition of ferricyanide reduction (eNOS [3]): no effect on electron transfer within reductase domain |
